Test results reported in ChEMBL document CHEMBL4130628, “Identification and Pharmacological Profile of an Indane Based Series of Ghrelin Receptor Full Agonists” (J Med Chem, 2018).
Converted amounts (≈) assume the structure as drawn. The source made the active and inactive calls. No cut-off for these calls is given here.

Assays:
[1] = molecular target: T1, Growth hormone secretagogue receptor type 1 (Homo sapiens, UniProt Q92847); assay: Agonist activity at human GHS receptor assessed as intracellular myo-IP1 secretion after 90 mins by HTRF analysis; format: functional, cell-based; details: read-out: EC50
[2] = Apparent permeability across apical to basolateral side in human Caco2 cells at pH 7.4; format: ADME, cell-based; details: Caco-2, pH 7.4
[3] = Half life in Beagle dog at 2 mg/kg, po after 24 hrs by LC-MS/MS analysis; format: ADME, organism-based, Canis lupus familiaris; details: in vivo
How it was run: (§1)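 Male/female beagles (2–5 y, 12–15 kg) were fasted overnight. IV: about 1 mg/Kg as a 15-min infusion to two animals, in 5% DMSO/95% SBE-β-CD (30% w/v) adjusted to pH 7.5. PO: about 2 mg/Kg by gavage, in the same vehicle or 0.5% HPMC/0.1% Tween 80 suspension. Jugular blood was drawn 0.03–24 h (IV) or 0.17–24 h (PO). K2-EDTA plasma analysed by LC-MS/MS.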

Canis familiaris [4] = assay: Increase in plasma IGF1 level in Beagle dog at 4 mg/kg, po measured after 4 to 7 hrs post dose by ELIS; format: functional, organism-based; details: Canis lupus familiaris
How it was run: (§2)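 Dog blood taken before dosing and at 15, 30, 45 min and 1, 2, 4, 7, 12, 24 h post dose into K2EDTA tubes. Centrifuged at 4°C; plasma frozen below -80°C until IGF-1 analysis.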

[5] = Oral bioavailability in Beagle dog at 2 mg/kg after 24 hrs by LC-MS/MS analysis; format: ADME, organism-based, Canis lupus familiaris; details: in vivo; how it was run: as §1
[6] = Clearance in Beagle dog at 1 mg/kg, iv or 2 mg/kg, po after 24 hrs by LC-MS/MS analysis; format: ADME, organism-based, Canis lupus familiaris; details: in vivo; how it was run: as §1
[7] = 1-octanol/aqueous buffer distribution coefficient, log D of compound at pH 7.4; format: physicochemical; details: 1-octanol/aqueous buffer, read-out: logD
[8] = Volume of distribution in Beagle dog at 1 mg/kg, iv or 2 mg/kg, po after 24 hrs by LC-MS/MS analysis; format: ADME, organism-based, Canis lupus familiaris; details: in vivo; how it was run: as §1
[9] = Apparent intrinsic permeability across apical to basolateral side in human Caco2 cells at pH 6.5; format: ADME, cell-based; details: Caco-2, pH 6.5
[10] = Efflux ratio of apparent permeability across basolateral to apical over apical to basolateral side in human Caco2 cells; format: ADME, cell-based; details: Caco-2
How it was run: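 Caco-2 monolayers; Papp measured in both directions at pH 7.4 (units 1E-6 cm/s). Efflux ratio taken as Papp basolateral-to-apical divided by Papp apical-to-basolateral.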

[11] = molecular target: T1, Growth hormone secretagogue receptor type 1; assay: Displacement of human [125I]-ghrelin from GHS-R1a (unknown origin) expressed in HEK293 cell membranes after 1 hr by radioligand binding assay; details: read-out: IC50
[12] = Apparent permeability across basolateral to apical side in human Caco2 cells at pH 7.4; format: ADME, cell-based; details: Caco-2, pH 7.4
[13] = Ratio of unbound drug level in brain to plasma in Beagle dog at 1 mg/kg, iv or 2 mg/kg, po after 24 hrs by LC-MS/MS analysis; format: ADME, organism-based, Canis lupus familiaris; details: read-out: K(p,uu,brain)
[14] = Drug level in rat hepatocytes treated with 1-Methyl-N-[(1S,2S)-1-{[(2S)-4-methylmorpholine-2-carbonyl]-amino}-2,3-dihydro-1H-inden-2-yl]-1H-indole-5-carboxamide by LC-MS/MS method; format: ADME, cell-based, Hepatocyte
[15] = Drug level in human liver microsomes treated with 1-Methyl-N-[(1S,2S)-1-{[(2S)-4-methylmorpholine-2-carbonyl]-amino}-2,3-dihydro-1H-inden-2-yl]-1H-indole-5-carboxamide by LC-MS/MS method; format: ADME, microsome
Canis familiaris [16] = species on record: Canis familiaris; assay: Drug metabolism in Beagle dog assessed as hydroxylation of 5-methyl of indole ring by LC-MS/MS analysis; format: ADME, organism-based, Canis lupus familiaris; details: in vivo
[17] = Protein binding in human plasma; format: ADME, cell-free; details: read-out: PPB (converted)
Canis familiaris [18] = assay: Increase in plasma IGF1 level in Beagle dog at 8 mg/kg, po measured after 24 hrs post dose by ELIS; format: functional, organism-based; details: Canis lupus familiaris; how it was run: as §2
Cytochrome P450 1A2 = molecular target: T2, Cytochrome P450 1A2 (Homo sapiens, UniProt P05177); assay: Inhibition of CYP1A2 (unknown origin); format: ADME
T2 sequence (P05177 whole entry): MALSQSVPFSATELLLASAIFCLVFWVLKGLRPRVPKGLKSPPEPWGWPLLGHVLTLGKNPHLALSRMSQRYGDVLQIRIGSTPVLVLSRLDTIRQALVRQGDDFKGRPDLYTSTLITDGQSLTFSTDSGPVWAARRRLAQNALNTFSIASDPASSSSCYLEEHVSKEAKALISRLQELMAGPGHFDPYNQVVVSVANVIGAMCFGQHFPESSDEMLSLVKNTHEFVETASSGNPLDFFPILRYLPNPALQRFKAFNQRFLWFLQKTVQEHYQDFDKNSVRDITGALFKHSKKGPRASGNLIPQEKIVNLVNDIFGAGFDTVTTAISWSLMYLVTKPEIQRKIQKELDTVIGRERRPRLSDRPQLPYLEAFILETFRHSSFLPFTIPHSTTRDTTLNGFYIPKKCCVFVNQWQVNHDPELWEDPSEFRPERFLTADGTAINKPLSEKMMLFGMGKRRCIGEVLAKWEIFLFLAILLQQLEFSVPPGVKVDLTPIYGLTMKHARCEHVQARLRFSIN

Cytochrome P450 3A4 = Cytochrome P450 3A4 (Homo sapiens, UniProt P08684); assay: Inhibition of CYP3A4 (unknown origin); format: ADME
[19] = Protein binding in dog plasma; format: ADME, cell-free, Canis lupus familiaris; details: read-out: PPB (converted)
[20] = Clearance in Han-Wister rat at 1 mg/kg, iv bolus or 2 mg/kg, po after 24 hrs by LC-MS/MS analysis; format: ADME, organism-based; details: Han-Wistar, in vivo
How it was run: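 Male Han Wistar rats (7–8 weeks, 200–300 g). IV bolus of about 1 mg/Kg via tail vein to two animals, in 5% DMSO/95% SBE-β-CD (30% w/v), pH 7.5. Oral dose of about 2 mg/Kg in the same vehicle. Jugular blood collected from pre-dose to 24 h. K2-EDTA plasma kept at -75±15 °C and analysed by LC-MS/MS.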

Cytochrome P450 2C19 [21] = molecular target: T3, Cytochrome P450 2C19 (Homo sapiens, UniProt P33261); assay: Drug metabolism assessed as CYP2C19 (unknown origin)-mediated hydroxylation of methyl group of indole; format: ADME
Mu-type opioid receptor [22] = molecular target: T4, Mu-type opioid receptor (Homo sapiens, UniProt P35372); assay: Agonist activity at mu1-opioid receptor (unknown origin) by cell-based assay
Mu-type opioid receptor [23] = molecular target: T4, Mu-type opioid receptor; assay: Agonist activity at mu1-opioid receptor (unknown origin)
[24] = Fraction absorbed in Beagle dog at 2 mg/kg, po after 24 hrs by LC-MS/MS analysis; format: ADME, organism-based, Canis lupus familiaris; details: in vivo, read-out: Fabs
[25] = Solubility of compound; format: physicochemical
Cytochrome P450 2C19 [26] = molecular target: T3, Cytochrome P450 2C19; assay: Inhibition of CYP2C19 (unknown origin); format: ADME
[27] = molecular target: Voltage-gated inwardly rectifying potassium channel KCNH2 (Homo sapiens, UniProt Q12809); assay: Inhibition of human ERG expressed in CHO cells; format: cell-based
How it was run: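 hERG currents recorded from CHO cells expressing hERG.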

[28] = Drug elimination in Beagle dog urine by LC-MS/MS analysis; format: ADME, Canis lupus familiaris; details: read-out: Drug excretion
Rattus norvegicus = assay: Renal clearance in Han-Wister rat at 1 mg/kg, iv bolus or 2 mg/kg, po after 24 hrs by LC-MS/MS analysis; format: ADME, organism-based; details: in vivo
[29] = Intrinsic clearance in human liver microsomes; format: ADME, microsome; details: read-out: CLH
Cytochrome P450 2C9 = Cytochrome P450 2C9 (Homo sapiens, UniProt P11712); assay: Inhibition of CYP2C9 (unknown origin); format: ADME
[30] = Time dependent inhibition of CYP450 in human liver microsomes; format: ADME
[31] = Intrinsic clearance in rat liver microsomes; format: ADME, microsome; details: read-out: CLH
[32] = Intrinsic clearance in dog liver microsomes; format: ADME, Canis lupus familiaris, microsome; details: read-out: CLH
[33] = Protein binding in rat plasma; format: ADME, cell-free; details: read-out: PPB (converted)
Cytochrome P450 2D6 = Cytochrome P450 2D6 (Homo sapiens, UniProt P10635); assay: Inhibition of CYP2D6 (unknown origin); format: ADME
[34] = Drug metabolism in human liver microsomes assessed as 1-Methyl-N-((1S,2S)-1-((S)-morpholine-2-carboxamido)-2,3-dihydro-1H-inden-2-yl)-1H-indole-5-carboxamide formation by LC-MS/MS method; format: ADME, microsome
Hepatocyte [35] = assay: Stability in rat hepatocytes assessed as formation of aldehyde adducts by LC-MS/MS method; format: ADME, cell-based
Hepatocyte [36] = assay: Stability in rat hepatocytes assessed as formation of iminium ions by LC-MS/MS method; format: ADME, cell-based
[37] = Stability in human liver microsomes assessed as formation of aldehyde adducts by LC-MS/MS method; format: ADME, microsome
[38] = Drug metabolism in rat hepatocytes assessed as 1-Methyl-N-((1S,2S)-1-((S)-morpholine-2-carboxamido)-2,3-dihydro-1H-inden-2-yl)-1H-indole-5-carboxamide formation by LC-MS/MS method; format: ADME, cell-based, Hepatocyte
[39] = Stability in human liver microsomes assessed as formation of iminium ions by LC-MS/MS method; format: ADME, microsome

T1 sequence (Q92847 whole entry): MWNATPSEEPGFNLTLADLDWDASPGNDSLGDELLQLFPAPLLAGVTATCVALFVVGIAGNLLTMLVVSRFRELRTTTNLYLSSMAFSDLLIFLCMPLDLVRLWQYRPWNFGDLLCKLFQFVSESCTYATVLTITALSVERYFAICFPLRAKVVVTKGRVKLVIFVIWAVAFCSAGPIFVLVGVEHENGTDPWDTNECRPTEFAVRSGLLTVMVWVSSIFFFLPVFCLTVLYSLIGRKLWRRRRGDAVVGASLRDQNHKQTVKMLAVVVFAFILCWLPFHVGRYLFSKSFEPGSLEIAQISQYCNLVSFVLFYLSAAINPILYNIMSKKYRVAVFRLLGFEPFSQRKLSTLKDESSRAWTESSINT
T3 sequence (P33261 whole entry): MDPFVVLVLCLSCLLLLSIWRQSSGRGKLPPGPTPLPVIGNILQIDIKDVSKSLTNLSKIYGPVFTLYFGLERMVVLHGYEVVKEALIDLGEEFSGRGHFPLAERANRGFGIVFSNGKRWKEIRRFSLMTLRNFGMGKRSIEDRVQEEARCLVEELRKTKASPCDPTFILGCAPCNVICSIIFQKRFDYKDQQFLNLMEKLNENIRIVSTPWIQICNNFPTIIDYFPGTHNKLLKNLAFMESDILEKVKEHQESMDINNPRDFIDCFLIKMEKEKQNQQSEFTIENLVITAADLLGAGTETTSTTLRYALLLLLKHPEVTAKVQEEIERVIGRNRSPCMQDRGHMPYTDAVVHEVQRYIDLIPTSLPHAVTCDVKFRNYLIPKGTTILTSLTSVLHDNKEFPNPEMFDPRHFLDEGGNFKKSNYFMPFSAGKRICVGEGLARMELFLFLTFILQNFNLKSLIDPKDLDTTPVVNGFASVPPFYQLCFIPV
T4 sequence (P35372 whole entry): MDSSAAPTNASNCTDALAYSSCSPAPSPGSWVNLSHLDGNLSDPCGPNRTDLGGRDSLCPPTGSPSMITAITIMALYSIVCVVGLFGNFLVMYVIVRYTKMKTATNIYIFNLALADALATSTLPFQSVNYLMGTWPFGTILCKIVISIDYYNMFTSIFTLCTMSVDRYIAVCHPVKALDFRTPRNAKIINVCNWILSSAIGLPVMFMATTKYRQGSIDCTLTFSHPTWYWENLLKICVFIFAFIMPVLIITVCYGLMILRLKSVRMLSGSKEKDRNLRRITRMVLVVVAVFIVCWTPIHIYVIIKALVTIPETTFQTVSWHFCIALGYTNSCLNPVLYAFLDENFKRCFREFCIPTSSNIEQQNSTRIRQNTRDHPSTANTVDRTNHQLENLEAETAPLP
Sequence of Voltage-gated inwardly rectifying potassium channel KCNH2 (Q12809 whole entry): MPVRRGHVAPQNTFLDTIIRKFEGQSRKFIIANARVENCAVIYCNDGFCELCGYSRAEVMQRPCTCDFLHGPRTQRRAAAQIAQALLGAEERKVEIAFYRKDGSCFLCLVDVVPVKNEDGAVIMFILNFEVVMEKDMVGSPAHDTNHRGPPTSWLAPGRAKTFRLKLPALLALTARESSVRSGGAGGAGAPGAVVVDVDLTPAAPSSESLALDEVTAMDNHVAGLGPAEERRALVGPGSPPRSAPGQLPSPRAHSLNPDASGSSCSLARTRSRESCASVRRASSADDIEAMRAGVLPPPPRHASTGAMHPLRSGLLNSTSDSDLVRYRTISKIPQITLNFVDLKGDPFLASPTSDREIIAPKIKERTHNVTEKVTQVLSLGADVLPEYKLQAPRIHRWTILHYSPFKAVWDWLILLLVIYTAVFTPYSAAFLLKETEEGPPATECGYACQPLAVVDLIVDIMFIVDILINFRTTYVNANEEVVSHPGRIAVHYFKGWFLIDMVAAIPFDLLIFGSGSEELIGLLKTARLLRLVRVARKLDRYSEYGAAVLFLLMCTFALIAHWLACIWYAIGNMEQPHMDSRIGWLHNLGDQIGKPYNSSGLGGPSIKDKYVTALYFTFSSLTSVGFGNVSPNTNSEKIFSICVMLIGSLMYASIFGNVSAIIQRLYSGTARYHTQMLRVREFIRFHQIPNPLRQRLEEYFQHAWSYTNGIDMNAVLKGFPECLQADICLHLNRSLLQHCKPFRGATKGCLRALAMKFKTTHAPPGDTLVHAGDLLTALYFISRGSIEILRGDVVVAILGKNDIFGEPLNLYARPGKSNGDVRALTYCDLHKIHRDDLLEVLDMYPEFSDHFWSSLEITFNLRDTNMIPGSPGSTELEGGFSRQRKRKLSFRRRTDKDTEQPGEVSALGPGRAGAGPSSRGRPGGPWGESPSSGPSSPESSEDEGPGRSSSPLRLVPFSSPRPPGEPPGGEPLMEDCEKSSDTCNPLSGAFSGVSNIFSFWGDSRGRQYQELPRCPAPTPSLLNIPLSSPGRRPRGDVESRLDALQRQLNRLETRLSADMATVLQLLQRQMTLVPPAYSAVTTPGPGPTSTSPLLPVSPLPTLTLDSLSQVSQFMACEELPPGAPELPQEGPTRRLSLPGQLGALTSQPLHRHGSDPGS
Sequence of Cytochrome P450 2D6 (P10635 whole entry): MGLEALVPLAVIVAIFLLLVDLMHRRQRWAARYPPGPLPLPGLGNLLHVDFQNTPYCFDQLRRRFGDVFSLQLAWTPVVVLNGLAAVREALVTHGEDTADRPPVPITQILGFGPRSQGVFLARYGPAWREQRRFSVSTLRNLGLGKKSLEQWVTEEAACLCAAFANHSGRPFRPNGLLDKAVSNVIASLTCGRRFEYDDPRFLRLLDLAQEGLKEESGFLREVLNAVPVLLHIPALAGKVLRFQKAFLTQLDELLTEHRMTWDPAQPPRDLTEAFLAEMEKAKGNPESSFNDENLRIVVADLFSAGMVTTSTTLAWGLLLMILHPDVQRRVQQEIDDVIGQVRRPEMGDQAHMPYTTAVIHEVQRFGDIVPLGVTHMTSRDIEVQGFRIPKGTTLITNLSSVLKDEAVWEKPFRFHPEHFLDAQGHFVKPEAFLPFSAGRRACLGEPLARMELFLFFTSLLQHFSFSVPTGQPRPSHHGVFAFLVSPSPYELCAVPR
Sequence of Cytochrome P450 3A4 (P08684 whole entry): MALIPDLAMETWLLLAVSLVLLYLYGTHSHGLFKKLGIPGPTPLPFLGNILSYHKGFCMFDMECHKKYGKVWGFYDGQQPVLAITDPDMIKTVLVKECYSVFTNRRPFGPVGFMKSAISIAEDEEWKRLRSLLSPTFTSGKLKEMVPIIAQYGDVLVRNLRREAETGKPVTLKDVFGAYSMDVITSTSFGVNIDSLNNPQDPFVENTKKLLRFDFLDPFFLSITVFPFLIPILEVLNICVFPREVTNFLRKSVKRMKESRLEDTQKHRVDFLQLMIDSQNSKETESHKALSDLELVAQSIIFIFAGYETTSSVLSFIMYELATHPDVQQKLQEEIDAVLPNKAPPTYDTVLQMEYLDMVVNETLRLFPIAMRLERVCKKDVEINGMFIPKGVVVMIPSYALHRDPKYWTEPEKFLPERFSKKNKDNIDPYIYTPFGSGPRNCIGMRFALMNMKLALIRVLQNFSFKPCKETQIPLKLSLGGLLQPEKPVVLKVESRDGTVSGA
Sequence of Cytochrome P450 2C9 (P11712 whole entry): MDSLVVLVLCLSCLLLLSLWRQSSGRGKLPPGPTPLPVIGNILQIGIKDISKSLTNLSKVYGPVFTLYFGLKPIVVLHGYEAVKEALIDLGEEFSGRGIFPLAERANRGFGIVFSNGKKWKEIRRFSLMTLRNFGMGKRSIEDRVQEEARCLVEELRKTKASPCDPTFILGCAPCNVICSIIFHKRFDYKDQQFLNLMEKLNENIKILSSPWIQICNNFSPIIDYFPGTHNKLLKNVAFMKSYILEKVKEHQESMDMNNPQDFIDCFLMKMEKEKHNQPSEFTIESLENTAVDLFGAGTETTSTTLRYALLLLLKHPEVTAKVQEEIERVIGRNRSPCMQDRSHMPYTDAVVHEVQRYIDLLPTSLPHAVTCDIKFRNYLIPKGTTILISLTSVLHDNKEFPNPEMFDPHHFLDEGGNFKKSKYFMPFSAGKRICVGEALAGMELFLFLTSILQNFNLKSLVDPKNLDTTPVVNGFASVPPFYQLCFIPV

Cc1ccc2[nH]c(C(=O)N[C@H]3Cc4ccccc4[C@@H]3NC(=O)[C@@H]3CN(C)CCO3)cc2c1
EC50 [1]: 1.4 nM
Papp A→B [2]: 15.3 ×10⁻⁶ cm/s
half-life [3]: 1.2 h
Activity (Canis familiaris [4]): Active
bioavailability [5]: 39%
clearance [6]: 28 mL/min/kg
logD [7]: 3.7
Vd [8]: 2.1 L/kg
Papp A→B [9]: 44.4 ×10⁻⁶ cm/s
efflux ratio [10]: 0.5
IC50 [11]: 14 nM
Papp B→A [12]: 7.5 ×10⁻⁶ cm/s
Kp uu at 24 h [13]: 0.292

Cn1ccc2cc(C(=O)N[C@H]3Cc4ccccc4[C@@H]3NC(=O)[C@@H]3CNCCO3)ccc21
EC50 [1]: 52 nM
Drug metabolism [14]: Metabolite_Detected
logD [7]: 1.8
Drug metabolism [15]: Metabolite_Detected

CN(C)CCNC(=O)[C@H]1c2ccccc2C[C@@H]1NC(=O)c1cc2ccccc2[nH]1
Drug metabolism (Canis familiaris [16]): Metabolite_Detected
fraction unbound [17]: 0.88
EC50 [1]: 2 nM
Activity (Canis familiaris [18]): Active
IC50 (Cytochrome P450 1A2): > 20000 nM
Papp A→B [2]: 0.6 ×10⁻⁶ cm/s
half-life [3]: 13.2 to 16.6 h
IC50 (Cytochrome P450 3A4): > 20000 nM
fraction unbound [19]: 0.92
clearance [20]: 170 mL/min/kg
bioavailability [5]: 9 to 13%
clearance [6]: 18.8 to 26 mL/min/kg
Drug metabolism (Cytochrome P450 2C19 [21]): Metabolite_Detected
IC50 (Mu-type opioid receptor [22]): 234 nM
logD [7]: 2.4
IC50 (Mu-type opioid receptor [23]): 79.4 nM
Fa at 24 h [24]: 20%
Vd [8]: 4.8 to 5.8 L/kg
solubility [25]: 100 µM (≈ 39 µg/mL)
IC50 (Cytochrome P450 2C19 [26]): > 20000 nM
Papp A→B [9]: < 2.4 ×10⁻⁶ cm/s
efflux ratio [10]: 67.2
IC50 [27]: 31600 nM
dose excreted [28]: 2%
CL (Rattus norvegicus): > 5%
microsomal CLint [29]: 4 to 9 µL/min/mg
IC50 [11]: 4 nM
IC50 (Cytochrome P450 2C9): > 20000 nM
Papp B→A [12]: 17.7 ×10⁻⁶ cm/s
TDI [30]: Not Active
microsomal CLint [31]: 48 µL/min/mg
microsomal CLint [32]: 9 µL/min/mg
fraction unbound [33]: 0.96
Kp uu at 24 h [13]: < 0.02
IC50 (Cytochrome P450 2D6): > 20000 nM

CN1CCO[C@H](C(=O)N[C@H]2c3ccccc3C[C@@H]2NC(=O)c2ccc3c(ccn3C)c2)C1
Drug metabolism [34]: Metabolite_Detected
EC50 [1]: 21 nM
Stability (Hepatocyte [35]): Unstable
Stability (Hepatocyte [36]): Unstable
Stability [37]: Unstable
Drug metabolism [38]: Metabolite_Detected
logD [7]: 2.6
Stability [39]: Unstable
IC50 [11]: 241 nM
